Assay results from ChEMBL document CHEMBL1148747, “Structure-activity relationship studies of spinorphin as a potent and selective human P2X(3) receptor antagonist” (J Med Chem, 2007).
Calls of active or inactive are those of the source. The rule behind the calls is not given here. Residues, ends and D or L forms follow the SMILES beside them.

What was measured:
[1] = target: T1, P2X purinoceptor 1 (Mus musculus) (UniProt P51576); assay: Antagonist activity at mouse recombinant P2X1 receptor expressed in Xenopus oocytes assessed as inhibition of ATP-induced ion current at 10 uM by two electrode voltage clamping technique; assay type: functional, cell-based; conditions: Oocyte
T1 sequence (whole entry): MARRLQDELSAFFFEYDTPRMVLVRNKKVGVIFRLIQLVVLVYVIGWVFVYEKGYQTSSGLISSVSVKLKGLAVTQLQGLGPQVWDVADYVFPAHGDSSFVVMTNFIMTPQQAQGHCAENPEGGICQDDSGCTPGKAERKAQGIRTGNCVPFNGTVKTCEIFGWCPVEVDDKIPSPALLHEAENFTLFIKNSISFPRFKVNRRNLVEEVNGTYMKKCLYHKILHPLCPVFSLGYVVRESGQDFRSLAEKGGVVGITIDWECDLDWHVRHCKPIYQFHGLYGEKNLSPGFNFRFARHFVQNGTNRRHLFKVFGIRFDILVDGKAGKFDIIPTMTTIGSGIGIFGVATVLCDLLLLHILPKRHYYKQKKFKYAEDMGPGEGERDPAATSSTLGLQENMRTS
How it was run: (§1)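 Defolliculated Xenopus oocytes injected with receptor cRNA (40 nL, 1 µg/mL). Incubated 24 h at 18 °C in Barth's solution, then kept at 4 °C for up to 12 days. Two-electrode voltage clamp at Vh -90 mV in Ringer's solution (Ba2+, pH 7.5, 18 °C). Peptide applied 20 min before 2 µM ATP; current inhibition measured against ATP-alone control; n = 4.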

[2] = target: T2, P2X purinoceptor 7 (Homo sapiens) (UniProt Q99572); assay: Antagonist activity at human recombinant P2X7 receptor expressed in HEK293 cells assessed as BzATP-induced ethidium accumulation at 10 uM; assay type: functional, cell-based
T2 sequence (whole entry): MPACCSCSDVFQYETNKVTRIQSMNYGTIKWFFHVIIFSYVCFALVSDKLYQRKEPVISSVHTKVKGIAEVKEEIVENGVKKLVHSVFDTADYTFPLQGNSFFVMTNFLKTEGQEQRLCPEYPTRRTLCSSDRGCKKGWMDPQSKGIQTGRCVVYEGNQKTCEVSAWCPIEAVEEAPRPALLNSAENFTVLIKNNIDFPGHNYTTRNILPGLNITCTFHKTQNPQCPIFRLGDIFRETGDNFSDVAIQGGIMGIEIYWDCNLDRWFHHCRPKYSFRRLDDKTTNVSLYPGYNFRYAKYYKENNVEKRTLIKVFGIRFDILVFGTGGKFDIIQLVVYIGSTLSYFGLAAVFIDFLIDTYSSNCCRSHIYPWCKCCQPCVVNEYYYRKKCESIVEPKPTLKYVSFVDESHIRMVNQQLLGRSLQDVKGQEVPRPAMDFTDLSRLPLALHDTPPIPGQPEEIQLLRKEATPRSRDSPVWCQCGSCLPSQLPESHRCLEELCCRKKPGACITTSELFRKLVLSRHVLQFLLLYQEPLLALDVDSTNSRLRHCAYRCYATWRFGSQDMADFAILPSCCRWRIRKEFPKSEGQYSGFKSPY
How it was run: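 HEK293 cells expressing human P2X7, grown in DMEM with 10% FBS. Cells resuspended in HEPES/KCl/glucose/EDTA buffer (pH 7.4) with 100 µM ethidium bromide, 2 × 10^5 cells/well. 6 µM BzATP given together with 10 µM compound, no preincubation. After 120 min at 37 °C, ethidium fluorescence read (ex 530/em 590 nm). Mean ± SEM, n = 3.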

[3] = target: T3, P2X purinoceptor 3 (Homo sapiens) (UniProt P56373); assay: Antagonist activity at human recombinant P2X3 receptor expressed in Xenopus oocytes assessed as inhibition of ATP-induced ion current at 10 uM by two electrode voltage clamping technique; assay type: functional, cell-based; conditions: Oocyte; how it was run: as §1
T3 sequence (whole entry): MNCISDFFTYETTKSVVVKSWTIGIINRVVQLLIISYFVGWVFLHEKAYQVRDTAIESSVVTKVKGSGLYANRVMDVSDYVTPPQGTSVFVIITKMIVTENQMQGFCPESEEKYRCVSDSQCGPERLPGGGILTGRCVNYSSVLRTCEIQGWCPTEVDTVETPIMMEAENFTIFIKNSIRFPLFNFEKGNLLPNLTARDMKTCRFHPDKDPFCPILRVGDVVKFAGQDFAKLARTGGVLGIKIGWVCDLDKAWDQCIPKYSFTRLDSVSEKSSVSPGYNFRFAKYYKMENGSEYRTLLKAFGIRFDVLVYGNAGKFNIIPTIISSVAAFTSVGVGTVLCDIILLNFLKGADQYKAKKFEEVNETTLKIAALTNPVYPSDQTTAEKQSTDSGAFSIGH

[4] = target: T3, P2X purinoceptor 3 (Homo sapiens); assay: Antagonist activity at human recombinant P2X3 receptor expressed in Xenopus oocytes assessed as inhibition of ATP-induced ion current at 100 nM by two electrode voltage clamping technique; conditions: Oocyte
P2X purinoceptor 3 [5] = target: T4, P2X purinoceptor 3 (Homo sapiens, UniProt P56373); assay: Antagonist activity at human P2X3 receptor expressed in Xenopus oocytes assessed as inhibition of ATP-induced ion current by two electrode voltage clamping technique; assay type: functional, cell-based, Oocyte; how it was run: as §1
T4 sequence (P56373 whole entry): T3 sequence (whole entry)

[6] = target: T1, P2X purinoceptor 1 (Mus musculus); assay: Antagonist activity at mouse recombinant P2X1 receptor expressed in Xenopus oocytes assessed as inhibition of ATP-induced ion current at 100 nM by two electrode voltage clamping technique; conditions: Oocyte
P2X purinoceptor 3 [7] = target: T4, P2X purinoceptor 3; assay: Antagonist activity at human recombinant P2X3 receptor expressed in Xenopus oocytes assessed as inhibition of ATP-induced ion current in presence of 20 nM LVVYPWA peptide by two electrode voltage clamping technique; assay type: functional, cell-based, Oocyte

inhibition [1] | Activity [2] | inhibition [4] | Molecule | other results
15.5% | inactive |  | CC(C)C[C@@H](NC(=O)[C@H](NC(=O)[C@H](NC(=O)[C@@H](Cc1ccc(O)cc1)NC(=O)[C@H]1CCCN1C(=O)[C@@H](Cc1c[nH]c2ccccc12)NC(=O)[C@H](N)[C@@H](C)O)C(C)C)C(C)C)C(=O)O | 
 |  | 48.3% | Cc1nc(/N=N/c2cc(S(=O)(=O)O)ccc2S(=O)(=O)O)c(COP(=O)(O)O)c(C=O)c1O [ISOPPADS] | inhibition [6]: 64.2%; IC50 (P2X purinoceptor 3 [5]): 108 nM
 | inactive | 82.5% | H-AVVYPWT-OH | Activity [1]: inactive; IC50 (P2X purinoceptor 3 [5]): 14.3 nM
8.1% |  | 48.4% | H-LAVYPWT-OH | inhibition [2]: 7.6%; IC50 (P2X purinoceptor 3 [5]): 32.4 nM
 | inactive | 52.3% | H-LVVAPWT-OH | Activity [1]: inactive
4.2% |  | 17% | H-LVVYPAT-OH | inhibition [2]: 16.7%
7.4% |  | 67.2% | H-LVVYPWT-OH [SPINORPHIN] | IC50 (P2X purinoceptor 3 [7]): 0.0481 nM; inhibition [2]: 8.3%; IC50 (P2X purinoceptor 3 [5]): 0.0083 nM

Continued, molecule first:

Molecule | inhibition [1] | Activity [2] | inhibition [4] | other results
C[C@@H](O)[C@H](NC(=O)[C@H](Cc1c[nH]c2ccccc12)NC(=O)[C@@H]1CCCN1)C(=O)O (H-Pro-Trp-Thr-OH) |  |  |  | inhibition [3]: 32.7%
N[C@@H](Cc1ccc(O)cc1)C(=O)N1CCC[C@H]1C(=O)N[C@@H](Cc1c[nH]c2ccccc12)C(=O)O (H-Tyr-Pro-Trp-OH) |  |  |  | inhibition [3]: 15.6%
CC(C)[C@H](N)C(=O)N[C@@H](Cc1ccc(O)cc1)C(=O)N1CCC[C@H]1C(=O)N[C@@H](Cc1c[nH]c2ccccc12)C(=O)O (H-VYPW-OH) |  |  |  | Activity [3]: inactive
CC(C)[C@H](N)C(=O)N[C@@H](Cc1ccc(O)cc1)C(=O)N1CCC[C@H]1C(=O)O (H-Val-Tyr-Pro-OH) |  |  |  | inhibition [3]: 16.2%
C[C@@H](O)[C@H](NC(=O)[C@H](Cc1c[nH]c2ccccc12)NC(=O)[C@@H]1CCCN1C(=O)[C@@H](N)Cc1ccc(O)cc1)C(=O)O (H-YPWT-OH) |  |  |  | inhibition [3]: 13.3%
CC(C)[C@@H]1NC(=O)[C@H](C)NC(=O)[C@H]([C@@H](C)O)NC(=O)[C@H](Cc2c[nH]c3ccccc23)NC(=O)[C@@H]2CCCN2C(=O)[C@H](Cc2ccc(O)cc2)NC(=O)[C@H](C(C)C)NC1=O (HELM PEPTIDE1{A.V.V.Y.P.W.T}$PEPTIDE1,PEPTIDE1,1:R1-7:R2$$$V2.0) | 6.4% | inactive | 11.4% | 
CC(C)C[C@@H]1NC(=O)[C@H]([C@@H](C)O)NC(=O)[C@H](Cc2c[nH]c3ccccc23)NC(=O)[C@@H]2CCCN2C(=O)[C@H](Cc2ccc(O)cc2)NC(=O)[C@H](C(C)C)NC(=O)[C@H](C(C)C)NC1=O (HELM PEPTIDE1{L.V.V.Y.P.W.T}$PEPTIDE1,PEPTIDE1,1:R1-7:R2$$$V2.0) | 11.5% |  | 36.3% | inhibition [2]: 8.8%; IC50 (P2X purinoceptor 3 [5]): 82.4 nM
H-LVAYPWT-OH |  | inactive | 53.4% | Activity [1]: inactive
H-LVVYAWT-OH |  | inactive | 12.9% | Activity [1]: inactive
H-VVYPWT-OH |  |  |  | inhibition [3]: 29.3%
H-VYPWT-OH |  |  |  | Activity [3]: inactive
